Laboratory results: ChEMBL document CHEMBL4304816, “A Novel Biphenyl-based Chemotype of Retinoid X Receptor Ligands Enables Subtype and Heterodimer Preferences” (ACS Med Chem Lett, 2019)
Calls of active or inactive are those of the source. The rule behind the calls is not given here.

What was measured:
Assay type in all cases: cell-based
[1] = target: T1, Retinoic acid receptor RXR-alpha (Homo sapiens) (UniProt P19793); assay: Agonist activity at Gal4-LBD fused RXRalpha (unknown origin) expressed in HEK293T cells assessed as fold activation after 14 to 16 hrs by dual-Glo luciferase assay relative to untreated control
T1 sequence (whole entry): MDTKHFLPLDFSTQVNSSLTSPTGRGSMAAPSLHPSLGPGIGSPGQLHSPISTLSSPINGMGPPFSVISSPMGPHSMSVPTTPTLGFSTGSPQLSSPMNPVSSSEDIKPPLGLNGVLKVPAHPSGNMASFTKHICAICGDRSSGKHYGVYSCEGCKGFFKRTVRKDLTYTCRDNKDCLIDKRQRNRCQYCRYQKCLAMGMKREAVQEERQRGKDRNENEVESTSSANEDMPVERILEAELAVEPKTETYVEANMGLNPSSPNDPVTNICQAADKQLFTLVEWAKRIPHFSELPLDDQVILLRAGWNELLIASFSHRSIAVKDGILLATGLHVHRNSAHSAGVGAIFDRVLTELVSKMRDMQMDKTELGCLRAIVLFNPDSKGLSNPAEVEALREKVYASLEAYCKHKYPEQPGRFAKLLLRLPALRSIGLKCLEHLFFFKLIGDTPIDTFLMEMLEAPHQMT
In short: (§1)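 Gal4-hybrid RXRα/β/γ reporter gene assays in HEK293T cells. Fold activation is the maximal fold activation versus 0.1% DMSO.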

[2] = target: T2, Retinoic acid receptor RXR-beta (Homo sapiens) (UniProt P28702); assay: Agonist activity at Gal4-LBD fused RXRbeta (unknown origin) expressed in HEK293T cells assessed as fold activation after 14 to 16 hrs by dual-Glo luciferase assay relative to untreated control; in short: as §1
T2 sequence (whole entry): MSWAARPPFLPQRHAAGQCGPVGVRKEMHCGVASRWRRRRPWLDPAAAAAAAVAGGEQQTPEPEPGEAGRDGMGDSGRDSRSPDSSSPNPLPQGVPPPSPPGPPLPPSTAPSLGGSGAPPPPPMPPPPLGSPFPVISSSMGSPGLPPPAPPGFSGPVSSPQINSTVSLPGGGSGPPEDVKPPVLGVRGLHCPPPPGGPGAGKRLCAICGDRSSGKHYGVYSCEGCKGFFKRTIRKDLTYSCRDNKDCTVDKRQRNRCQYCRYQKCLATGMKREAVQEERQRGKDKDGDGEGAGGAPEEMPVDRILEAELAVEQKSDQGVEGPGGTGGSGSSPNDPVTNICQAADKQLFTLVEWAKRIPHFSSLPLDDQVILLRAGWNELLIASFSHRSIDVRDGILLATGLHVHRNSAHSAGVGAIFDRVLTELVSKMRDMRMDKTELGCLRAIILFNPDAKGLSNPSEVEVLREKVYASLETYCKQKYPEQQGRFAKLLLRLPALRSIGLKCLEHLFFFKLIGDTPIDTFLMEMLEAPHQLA

[3] = target: T3, Retinoic acid receptor RXR-gamma (Homo sapiens) (UniProt P48443); assay: Agonist activity at Gal4-LBD fused RXRgamma (unknown origin) expressed in HEK293T cells at 30 uM after 14 to 16 hrs by dual-Glo luciferase assay
T3 sequence (whole entry): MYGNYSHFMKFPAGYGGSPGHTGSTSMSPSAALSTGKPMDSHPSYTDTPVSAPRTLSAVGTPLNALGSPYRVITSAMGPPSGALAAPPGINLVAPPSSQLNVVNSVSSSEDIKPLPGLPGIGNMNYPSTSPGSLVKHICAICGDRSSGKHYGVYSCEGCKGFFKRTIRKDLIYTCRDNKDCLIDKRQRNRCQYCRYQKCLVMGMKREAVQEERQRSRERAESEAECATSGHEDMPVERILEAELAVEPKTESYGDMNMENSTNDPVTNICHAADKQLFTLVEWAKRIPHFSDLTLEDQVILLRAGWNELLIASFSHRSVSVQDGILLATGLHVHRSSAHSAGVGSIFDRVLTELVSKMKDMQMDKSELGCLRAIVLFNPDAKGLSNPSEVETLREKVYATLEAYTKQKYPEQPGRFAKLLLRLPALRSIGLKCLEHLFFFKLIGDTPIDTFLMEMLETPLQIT

[4] = target: T4, Retinoic acid receptor RXR-beta (Homo sapiens, UniProt P28702); assay: Agonist activity at Gal4-LBD fused RXRbeta (unknown origin) expressed in HEK293T cells after 14 to 16 hrs by dual-Glo luciferase assay; in short: as §1
T4 sequence (P28702 whole entry): T2 sequence (whole entry)

[5] = target: T5, Retinoic acid receptor RXR-alpha (Homo sapiens, UniProt P19793); assay: Agonist activity at Gal4-LBD fused RXRalpha (unknown origin) expressed in HEK293T cells after 14 to 16 hrs by dual-Glo luciferase assay; in short: as §1
T5 sequence (P19793 whole entry): T1 sequence (whole entry)

Homo sapiens [6] = species: Homo sapiens; assay: Agonist activity at full-length human PPARgamma/RXR expressed in HEK293T cells at 20 uM after 14 to 16 hrs in presence of 1 uM rosiglitazone by dual-glo luciferase reporter gene assay relative to rosiglitazone
In short: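 RXR:PPARγ heterodimer reporter assay run with reference PPARγ agonist rosiglitazone (1 μM) co-applied. Read-out is mean relative synergistic activation, from three independent experiments each run in duplicate.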

Homo sapiens [7] = species: Homo sapiens; assay: Agonist activity at full-length human PPARgamma/RXR expressed in HEK293T cells at 20 uM after 14 to 16 hrs by dual-glo luciferase reporter gene assay relative to untreated control
In short: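 RXR:PPARγ heterodimer reporter assay in HEK293T cells with test compound alone. Mean relative activation is taken versus 0.1% DMSO, from three independent experiments each run in duplicate.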

[8] = Agonist activity at full-length human RXR/LXR expressed in HEK293T cells at 20 uM after 14 to 16 hrs in presence of 1 uM T0901317 by dual-glo luciferase reporter gene assay relative to T0901317; details: HEK-293T, read-out: Activity
In short: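 Synergy format: the test compound was co-applied with the partner-receptor reference agonist at 1 μM, either T0901317 (RXR:LXR) or rosiglitazone (RXR:PPARγ). Relative synergistic activation was derived from three independent experiments, each in duplicate; mean reported.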

[9] = Agonist activity at full-length human RXR/LXR expressed in HEK293T cells at 20 uM after 14 to 16 hrs by dual-glo luciferase reporter gene assay relative to untreated control; details: HEK-293T, read-out: Activity
In short: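 RXR:LXR or RXR:PPARγ heterodimer reporter assay with test compound alone. Activation expressed relative to 0.1% DMSO vehicle. Three independent experiments, each in duplicate; mean reported.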

[10] = target: T1, Retinoic acid receptor RXR-alpha (Homo sapiens); assay: Agonist activity at Gal4-LBD fused RXRalpha (unknown origin) expressed in HEK293T cells assessed as fold activation at 30 uM after 14 to 16 hrs by dual-Glo luciferase assay relative to untreated control; in short: as §1
[11] = target: T3, Retinoic acid receptor RXR-gamma (Homo sapiens); assay: Agonist activity at Gal4-LBD fused RXRgamma (unknown origin) expressed in HEK293T cells assessed as fold activation at 30 uM after 14 to 16 hrs by dual-Glo luciferase assay relative to untreated control; in short: as §1
[12] = target: T2, Retinoic acid receptor RXR-beta (Homo sapiens); assay: Agonist activity at Gal4-LBD fused RXRbeta (unknown origin) expressed in HEK293T cells assessed as fold activation at 30 uM after 14 to 16 hrs by dual-Glo luciferase assay relative to untreated control; in short: as §1
[13] = target: T2, Retinoic acid receptor RXR-beta (Homo sapiens); assay: Agonist activity at Gal4-LBD fused RXRbeta (unknown origin) expressed in HEK293T cells at 30 uM after 14 to 16 hrs by dual-Glo luciferase assay
[14] = target: T1, Retinoic acid receptor RXR-alpha (Homo sapiens); assay: Agonist activity at Gal4-LBD fused RXRalpha (unknown origin) expressed in HEK293T cells at 30 uM after 14 to 16 hrs by dual-Glo luciferase assay
[15] = target: T3, Retinoic acid receptor RXR-gamma (Homo sapiens); assay: Agonist activity at Gal4-LBD fused RXRgamma (unknown origin) expressed in HEK293T cells at 20 uM after 14 to 16 hrs by dual-Glo luciferase assay
[16] = target: T3, Retinoic acid receptor RXR-gamma (Homo sapiens); assay: Agonist activity at Gal4-LBD fused RXRgamma (unknown origin) expressed in HEK293T cells at 10 uM after 14 to 16 hrs by dual-Glo luciferase assay
[17] = target: T3, Retinoic acid receptor RXR-gamma (Homo sapiens); assay: Agonist activity at Gal4-LBD fused RXRgamma (unknown origin) expressed in HEK293T cells assessed as fold activation after 14 to 16 hrs by dual-Glo luciferase assay relative to untreated control; in short: as §1
[18] = target: T6, Retinoic acid receptor RXR-gamma (Homo sapiens, UniProt P48443); assay: Agonist activity at Gal4-LBD fused RXRgamma (unknown origin) expressed in HEK293T cells after 14 to 16 hrs by dual-Glo luciferase assay; in short: as §1
T6 sequence (P48443 whole entry): T3 sequence (whole entry)

Row | fold change (FC) [1] | fold change (FC) [2] | Activity [3] | EC50 [4] [µM] | EC50 [5] [µM] | Compound | other results
1 |  |  | inactive | 8.9 | 9.1 | Cc1cc(-c2cc(C(F)(F)F)cc(C(F)(F)F)c2)ccc1C(=O)O | Activity (Homo sapiens [6]): 46%; Activity (Homo sapiens [7]): 84%; activity at 20 µM [8]: 71%; activity at 20 µM [9]: 71%
2 |  |  | inactive |  |  | Cc1cccc(-c2ccc(C(=O)O)cc2)c1 | Activity [13]: inactive; Activity [14]: inactive
3 | 3.5 | 28 |  | 7 | 3.5 | Cc1cc(-c2cc(C(C)(C)C)cc(C(C)(C)C)c2)ccc1CC(=O)O | Activity [16]: inactive
4 | 21 | 94 |  | 2.1 | 1.5 | CC(C)(C)c1cc(-c2ccc(CCC(=O)O)cc2)cc(C(C)(C)C)c1 | fold change (FC) [17]: 17; EC50 [18]: 5 µM

The next lines start with the compound.

Row | Compound | fold change (FC) [1] | fold change (FC) [2] | Activity [3] | EC50 [4] [µM] | EC50 [5] [µM] | other results
5 | CCOc1cccc(-c2ccc(C(=O)O)cc2)c1 | 11 | 11 | inactive | 30 | 22.5 | 
6 | Cc1cc(C)cc(-c2ccc(C(=O)O)cc2)c1 | 26 | 97 | inactive | 18.6 | 9.6 | fold change (FC) [10]: 25; fold change (FC) [11]: 2; fold change (FC) [12]: 74
7 | CC(C)Oc1cccc(-c2ccc(C(=O)O)cc2)c1 | 18 | 19 |  | 13.4 | 10.6 | Activity [15]: inactive
8 | O=C(O)c1ccc(-c2ccccc2)cc1 |  |  | inactive |  |  | Activity [13]: inactive; Activity [14]: inactive
9 | CC(C)c1cccc(-c2ccc(C(=O)O)cc2)c1 | 28 | 65 |  | 16.2 | 14.3 | fold change (FC) [17]: 2.7; EC50 [18]: 11.6 µM
